Source: PubChem (Sanford-Burnham Center for Chemical Genomics)
Most compounds without a hit are left out; they make up all but 2.3% or so of the library.
Scp-1 inhibitor = Scp-1 (human) phosphatase inhibition; Q9GZU7; Recombinant Scp1, phosphopeptide, malachite green phosphate absorbance; inhibition, % at 20 µM; hit rate 0.88% among 340,000; AID 493091;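 active = inhibition above about 50% at 20 µM, limit read from the data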;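 note: plate controls were DMSO wells with enzyme for no effect and wells lacking enzyme for full effect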
Target sequence (Q9GZU7 76-261 limits assumed): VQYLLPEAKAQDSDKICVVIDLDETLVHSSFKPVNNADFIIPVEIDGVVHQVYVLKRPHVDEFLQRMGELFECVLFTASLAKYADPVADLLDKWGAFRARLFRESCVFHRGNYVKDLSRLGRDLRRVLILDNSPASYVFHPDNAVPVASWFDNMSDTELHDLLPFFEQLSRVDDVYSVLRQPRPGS
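Material – SCP-1 phosphatase catalytic domain, residues 76-261 · Buffer or medium – Acidic Tris acetate buffer with magnesium and detergent · Also added – Phospho 17-mer peptide substrate · Compound – single 20 µM dose, 1% DMSO · Times – 45 min room-temperature reaction, 5 min colour, 30 min stabiliser · Technique – Phosphate-binding colour reagent, absorbance read at 630 nm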
DNMT1 inh = inhibitors of human DNMT1 | DNMT1 molecular beacon, Hinp1I cleavage, fluorescence | hit rate 0.83% among 360,000 | inhibition (reported as % activation of signal), % at 10 µM | P26358; in the data active = inhibition above about 50%
Rpn11 inh = blocks the human proteasome subunit Rpn11; hit rate 0.59% among 360,000; inhibition, % at 20 µM; AID 588493; O00487; human 26S proteasome, Ub4-pepOG fluorescence polarization; 20S core pre-blocked with epoxomicin;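 active = inhibition at 20 µM, scaled to each plate's controls, above about 33%, limit read from the data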
SUMO1 PPI mod = modulators of human SUMO1-mediated protein-protein interactions; hit rate 0.33% among 360,000; P63165; inhibition, % at 20 µM; SUMO1 binding to a labelled peptide, TR-FRET, 1 h; AID 602429; in the data active = inhibition above about 37%
Target sequence (P63165 whole entry, looked up): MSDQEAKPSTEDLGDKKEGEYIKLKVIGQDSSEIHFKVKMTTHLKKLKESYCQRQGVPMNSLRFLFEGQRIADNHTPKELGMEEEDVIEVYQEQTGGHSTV
LMPTP inh = blocks human LMPTP phosphatase; P24666; recombinant LMPTP-A, OMFP fluorogenic substrate, fluorescence intensity; inhibition, % at 20 µM; hit rate 0.22% among 360,000; AID 651560;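 active = compounds that cut the enzyme signal by at least half of the control window in the single-dose screen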;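 note: plate controls were DMSO wells with enzyme plus substrate for no effect and substrate without enzyme for full effect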
Target sequence (P24666 whole entry, looked up): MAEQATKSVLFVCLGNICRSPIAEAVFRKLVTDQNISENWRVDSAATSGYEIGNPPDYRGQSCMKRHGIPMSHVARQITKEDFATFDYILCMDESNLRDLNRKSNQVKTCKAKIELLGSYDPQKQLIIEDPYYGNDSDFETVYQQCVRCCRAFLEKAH
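Test system: LMPTP-A, protein tyrosine phosphatase of low molecular weight; Input: 0.625 nM enzyme; Incubation: 50 min dark incubation at room temperature; Signal: endpoint fluorescence intensity from OMFP dephosphorylation; Read-out basis: % inhibition versus control wells.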
STEP inh = blocks human striatal-enriched tyrosine phosphatase. P54829. recombinant STEP, OMFP fluorogenic substrate, fluorescence. inhibition, % at 20 µM. hit rate 0.25% among 360,000. AID 588621;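 active = inhibition at 20 µM, scaled per plate between control wells, above about 37%, limit read from the data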;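 note: 0% = DMSO with enzyme and substrate and 100% = substrate only without enzyme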
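Assay system: isolated STEP enzyme. Buffer or medium: pH 6.0 Bis-Tris with DTT and Tween 20. Also added: fluorogenic phosphatase substrate OMFP at 25 µM final. Dosing: 20 µM, 1% DMSO. Timing: 20 min reaction, room temperature, in the dark. Measured by: fluorescence intensity, excitation 480 nm, emission 540 nm. Evaluation: normalized % inhibition.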
Rpn11 confirm = Rpn11 inhibition confirmation, single concentration | shares compounds with Rpn11 inh | purified human 26S proteasome, Ub4-pepOG fluorescence polarization; proteasome pretreated with epoxomicin | inhibition, % at 20 µM | hit rate 29% among 1,900
MMP-2 counter = blocks human MMP-2, flagging nonselective RPN11 hits; shares compounds with Rpn11 inh; recombinant MMP-2, FRET peptide cleavage fluorescence; inhibition, % at 20 µM; hit rate 4% among 1,900; AID 602330;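 note: human MMP-2 activated beforehand with APMA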
Thrombin inh = counter-screen for RPN11 inhibitors: inhibition of bovine thrombin. AID 602333. inhibition, % at 20 µM. hit rate 13% among 1,900. bovine thrombin cleavage of Ub4-pepOG, fluorescence polarization. shares compounds with Rpn11 inh;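 active = mean inhibition at least 40% at 20 µM, or signal 3 deviations below plate average, so some actives read negative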;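 note: plate controls were thrombin with DMSO for no effect and buffer wells lacking thrombin for full effect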
* = called active by the depositor. Cut-off read from the data, not from the text of the source, unless noted: active = inhibition above about 40%; inactive = the rest.

CN(Cc1ccccc1)c1ccc(C(CC(N)=O)NC(=O)Cc2cccc3ccccc23)cc1[N+](=O)[O-] (centres undefined) was read as Scp-1 inhibitor -5.8, DNMT1 inh -6.6, Rpn11 inh 14.9, SUMO1 PPI mod -11.5, LMPTP inh 0.7 and STEP inh -0.8.
For O=C(N/N=C/c1sc(N2CCCCC2)nc1-c1cccs1)C1CC1 the results were Scp-1 inhibitor -1.4, DNMT1 inh -5.0, Rpn11 inh 23.0, SUMO1 PPI mod -16.2, LMPTP inh 1.2 and STEP inh 3.4.
For COc1ccc(F)c(CN2CCC(n3nccc3NC(=O)CCCc3ccccc3)CC2)c1 the results were Scp-1 inhibitor 6.5, DNMT1 inh 1.6, Rpn11 inh 35.2*, SUMO1 PPI mod 0.8, LMPTP inh 3.8, STEP inh 2.8, Rpn11 confirm -7.0, MMP-2 counter -13.9 and Thrombin inh -11.5.
Screening O=[N+]([O-])c1ccc(O)c(N=Cc2sc3ccccc3c2O)c1 returned Scp-1 inhibitor 19.8, DNMT1 inh -8.9, Rpn11 inh 109.4*, SUMO1 PPI mod -12.5, LMPTP inh 6.1, STEP inh 2.8, Rpn11 confirm 41.7*, MMP-2 counter 26.1 and Thrombin inh -2.9.
COc1cc(C(=O)OCCc2cc3ccccc3c(=O)o2)cc(OC)c1OC was read as Scp-1 inhibitor -3.5, DNMT1 inh 3.5, Rpn11 inh -9.6, SUMO1 PPI mod 0.2, LMPTP inh 0.2 and STEP inh 2.7.
Screening CC(=O)Nc1ccc(-c2ccnc3c2CC(C(=O)NCC2CCOCC2)O3)cc1 (centres undefined) returned DNMT1 inh 1.0, Rpn11 inh -3.4, SUMO1 PPI mod 0.3, LMPTP inh -3.4 and STEP inh 0.5.
For Cc1ccc(C)c(OCC(=O)Nc2cc(NC(=O)COc3cc(C)ccc3C)cc(C(=O)O)c2)c1 the results were Scp-1 inhibitor 12.3, DNMT1 inh -1.3, Rpn11 inh 7.6, SUMO1 PPI mod 21.0, LMPTP inh 1.1 and STEP inh 1.1.
For Nc1c(C(=O)NCCN2CCOCC2)c2nc3ccccc3nc2n1CCc1ccccc1 the results were Scp-1 inhibitor -5.2, DNMT1 inh 44.7, Rpn11 inh 31.6*, SUMO1 PPI mod -8.5, LMPTP inh 3.3, STEP inh 1.5, Rpn11 confirm 5.2, MMP-2 counter 8.2 and Thrombin inh -7.4.
Screening CCc1ccc(-n2c(O)c(C=NCCN(CC)CC)c(=O)[nH]c2=O)cc1 returned Scp-1 inhibitor 10.4, DNMT1 inh 3.2, Rpn11 inh 75.2*, SUMO1 PPI mod -3.3, LMPTP inh -4.0, STEP inh 0.4, Rpn11 confirm 38.5, MMP-2 counter -38.2 and Thrombin inh 19.5.
`CCOC(=O)c1sc2nc3c(SCCC#N)cc(C(=O)c4cc(F)ccc4O)cn3c(=O)c2c1C` gave Scp-1 inhibitor -27.1, DNMT1 inh -4.5, Rpn11 inh 44.9*, SUMO1 PPI mod 9.4, LMPTP inh -0.1, STEP inh 4.5, Rpn11 confirm 24.6, MMP-2 counter 4.8 and Thrombin inh 16.3.
COc1ccc(NC(=O)CN(C)C(=O)c2cc3c(s2)CCCCC3)cc1 was read as Scp-1 inhibitor -4.8, DNMT1 inh -1.1, Rpn11 inh -2.9, SUMO1 PPI mod 6.0, LMPTP inh -0.1 and STEP inh -1.3.
For COc1ccc(CCNS(=O)(=O)c2cn(C)cn2)cc1OC the results were Scp-1 inhibitor 8.6, DNMT1 inh 1.2, Rpn11 inh 5.6, SUMO1 PPI mod -2.5, LMPTP inh 0.1 and STEP inh -1.9.
`NC(=O)N/N=C/c1sc(N2CCCCC2)nc1-c1cccs1` gave Scp-1 inhibitor 13.8, DNMT1 inh -12.9, Rpn11 inh 55.7*, SUMO1 PPI mod -7.0, LMPTP inh 1.0, STEP inh 3.3, Rpn11 confirm 3.8, MMP-2 counter -11.1 and Thrombin inh -1.2.
